# Bioassay records deposited in PubChem by several laboratories.
# APJ ag: APJ receptor agonism; 330,000 tested, 0.11% active; AID 2520; CHO-K1 APJ PathHunter beta-arrestin, luminescence; 0% DMSO wells, 100% apelin; P35414; activation, % at 20 µM;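 active = activation more than six SD over the plate average, tested at 20 µM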
#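 Test system – PathHunter CHO-K1 APJ (AGTRL-1) beta-arrestin reporter cells · Input – 1000 cells/well · Compound – single test compound dose, 20 µM final, 1% DMSO · Times – compound stimulation 90 min at 25 °C, detection 60 min · Technique – beta-gal luminescence · Read-out basis – APJ–arrestin association signal · Control set – negative DMSO alone, positive Apelin-13 at 10 nM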
# CCR6 antagonist: blocks CCL20-driven beta-arrestin recruitment at human CCR6. P51684. CHO-K1 CCR6 PathHunter beta-arrestin, luminescence, CCL20-stimulated. inhibition, % at 20 µM. 340,000 tested, 0.49% active. AID 493098;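 active = compounds whose inhibition of the agonist-driven luminescence signal at 20 µM reaches about 50%, limit read from the data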;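 note: cells stimulated with CCL20 at 14 nM final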
# APJ antagonist: blocks the human apelin receptor APJ | CHO-K1 APJ beta-arrestin complementation, luminescence | inhibition, % at 20 µM | 330,000 tested, 0.32% active;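 active = inhibition above about 40% at 20 µM, limit read from the data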;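 note: cells challenged with 10 nM apelin-13 agonist together with compound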
# CXCR6 inh: CXCR6 (human) receptor inhibition. CHO-K1 PathHunter CXCR6 beta-arrestin, luminescence. 360,000 tested, 0.36% active. inhibition, % at 20 µM. O00574; in the data active = inhibition above about 34%, passing the limit was not always enough;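 note: antagonist mode with CXCL16 agonist at 10 nM final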
# m5-HT2A agonist: mouse HTR2A agonism via beta-arrestin recruitment | activation, % at 7.6 µM | CHO-K1 mHTR2A beta-arrestin complementation, luminescence; percent of 30 µM serotonin response | 360,000 tested, 0.66% active | P35363;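 active = activation above a run cutoff, the mean activation of all tested compounds plus 3 SD, cut at about 14% in these data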
# Target sequence (P35363 whole entry, looked up): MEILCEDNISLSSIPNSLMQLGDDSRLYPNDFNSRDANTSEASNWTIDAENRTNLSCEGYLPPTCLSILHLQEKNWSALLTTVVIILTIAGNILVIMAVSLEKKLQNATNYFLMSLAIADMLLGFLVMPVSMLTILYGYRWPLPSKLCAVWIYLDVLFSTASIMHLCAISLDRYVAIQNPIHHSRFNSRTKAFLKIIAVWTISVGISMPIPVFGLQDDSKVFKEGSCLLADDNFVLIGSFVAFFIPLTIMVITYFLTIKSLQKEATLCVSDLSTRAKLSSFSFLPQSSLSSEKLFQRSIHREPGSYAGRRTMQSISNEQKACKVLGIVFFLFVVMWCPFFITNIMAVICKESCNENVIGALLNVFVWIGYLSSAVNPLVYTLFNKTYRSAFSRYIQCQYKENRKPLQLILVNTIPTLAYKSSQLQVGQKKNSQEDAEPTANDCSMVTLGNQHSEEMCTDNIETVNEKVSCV
# NTR1 agonist: agonists of human neurotensin receptor NTR1 | P30989 | NTR1-U2OS beta-arrestin-GFP spot imaging, agonist mode | activation, % at 20 µM | 330,000 tested, 0.17% active | AID 493036;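 active = activation at or above 40% of the spot to cytoplasm intensity ratio, with at least 20 cells analyzed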
# MOR ag counter: counter-screen for mouse HTR2A agonists: human mu opioid receptor agonists; shares compounds with m5-HT2A agonist; U2OS OPRM1 beta-arrestin PathHunter, luminescence; DMSO 0%, DAMGO 9.3 µM 100%; activation, % at 9.3 µM; 2,300 tested, 5.3% active;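 active = mean activation above the mean of DMSO-only wells plus 3 SD, cut at about 0.5% in these data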
# m5-HT2A ag conf: mouse HTR2A agonism confirmed | CHO-K1 PathHunter beta-arrestin recruitment, luminescence; DMSO 0%, 30 µM serotonin 100% | activation, % at 7.6 µM | 2,300 tested, 19% active | shares compounds with m5-HT2A agonist | AID 624381;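 active = mean activation across triplicates above the hit threshold derived in the original primary screen, cut at about 15% in these data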
# Hits are given with their value; – = inactive; · = not tested or not shown. Hits are enriched below; roughly 1.5% of the tested compounds scored in any of these assays.
SMILES,APJ ag,CCR6 antagonist,APJ antagonist,CXCR6 inh,m5-HT2A agonist,NTR1 agonist,MOR ag counter,m5-HT2A ag conf
C=CCn1c(=O)/c(=C/c2ccc(C)o2)s/c1=C(/C#N)C(=O)c1ccccc1,–,–,–,–,15,–,–,–
CC(C)(CC(=O)O)CC(=O)NCc1c(Cl)cccc1Sc1ccc(Cl)cc1,–,–,–,–,15.5,–,–,–
O=S(=O)(c1ccc2nnn(O)c2c1)N1CCCCC1,–,–,–,–,19.6,–,–,–
CC(=O)/C(C(=N)N1CCN(c2cccc(Cl)c2)CC1)=C(\C)O,–,–,–,–,17.9,–,–,–
COC(=O)C1=C(C)NC(C)=C(C(=O)OCC2CCCO2)C1c1cccc(Br)c1 (centres undefined),–,–,–,–,–,–,·,·
Cn1cc(CCNC(=O)C2CCC(=O)N(CCc3ccc(Cl)cc3)C2)cn1 (centres undefined),–,–,–,–,–,–,·,·
Cc1c(C(=O)OCC(=O)c2c(N)n(CC(C)C)c(=O)n(C)c2=O)oc2ccccc12,–,–,–,–,18.4,–,–,–
COc1ccc2[nH]cc(CCN=C3SCC(=O)N3C)c2c1,–,–,–,–,18,–,–,–
Oc1ccc(-c2csc(-c3c[nH]c4ccccc34)n2)c(O)c1,–,–,–,–,–,–,·,·
C[N+](C)(C)C(Cc1c[nH]c2ccccc12)C(=O)[O-] (centres undefined),–,·,–,·,·,–,·,·
Cc1cc(NC(=O)CSc2nnc(-c3ccc([N+](=O)[O-])cc3)o2)no1,–,–,–,–,–,–,·,·
CC1(C)CC(=O)N(c2cc(Cl)ccc2Cl)C(=O)C1,–,–,–,–,–,–,·,·
O=C(Cn1cnc2ccc(Cl)cc2c1=O)NC1CCS(=O)(=O)C1 (centres undefined),–,–,–,–,–,–,·,·
Cc1ccc(C)c(NC(=O)CCN2CCOCC2)c1,–,–,–,–,20,–,–,–
COc1cccc(C(=O)NNC(=O)CCN2CCN(c3ccccc3)CC2)c1,–,–,–,–,23,–,–,48
C#CCOCCOCCOCCNc1nc(N2CCN(C(=O)CCCCCCCCCCNC(=O)[C@H]([C@@H](C)CC)n3cc(CCCCCN)nn3)CC2)nc(N2CCN(C(=O)CCCCCCCCCCNC(=O)[C@H](CCCCN)n3cc(CCCC(=O)O)nn3)CC2)n1,–,–,–,–,–,–,·,·
CCOC(=O)C1CCCN(S(=O)(=O)c2ccc(OC)cc2)C1 (centres undefined),–,–,–,–,23.6,–,–,–
Cc1nc2ccc(S(=O)(=O)NCC(=O)NCc3ccc(Cl)cc3)cc2s1,–,–,–,–,–,–,·,·
CCCCn1nnnc1C(c1ccccc1)N1CCN(c2ccccn2)CC1 (centres undefined),·,·,·,–,–,·,·,·
C[C@H](NS(=O)(=O)OCC(Cl)(Cl)Cl)C1CC1c1ccccc1 (some centres undefined),–,–,–,–,–,–,·,·
CN1C(=O)OC(C)(CCc2ccccc2)C1(C)O (centres undefined),–,–,–,–,–,–,·,·
CCOc1ccccc1NC(=O)CCN1CCN(S(=O)(=O)c2ccc(Br)cc2)CC1,–,–,–,–,16.9,–,–,–
C=CCn1c(Br)nc2c1c(=O)[nH]c(=O)n2C,–,–,–,–,19,–,–,–
COc1ccc(NC(=O)CN(C)C(=O)Cc2n[nH]c(=O)c3ccccc23)cc1,–,–,–,–,–,–,·,·
CCCCNC(=O)c1ccc2c(c1)C(=O)N(Cc1ccncc1)C2=O,–,–,–,–,–,–,·,·
SMILES,APJ ag,CCR6 antagonist,APJ antagonist,CXCR6 inh,m5-HT2A agonist,NTR1 agonist,MOR ag counter,m5-HT2A ag conf
COc1cc(CN2CCN(c3ccccc3F)CC2)cc(OC)c1O,–,–,–,–,16,–,–,30
CCOc1ccc(/C=N/n2c(-c3ccccc3)n[nH]c2=S)cc1,–,–,–,–,–,–,·,·
O=C(Cc1ccccc1)NCC(=O)OCC(=O)c1ccc([N+](=O)[O-])cc1,–,–,–,–,–,–,·,·
CC1CCN(c2ncnc3nc[nH]c23)CC1,–,–,–,–,25.2,–,–,–
CN(CC(=O)N1CCc2ccccc2C1)c1ccccc1,–,–,–,–,–,–,·,·
NS(=O)(=O)c1ccc(CCNC(=O)c2cc3ccccc3oc2=O)cc1,–,–,–,–,–,–,·,·
Cc1cc(N)ccc1NC(=O)CN1CCOCC1,–,–,–,–,–,–,·,·
CCC(/C=C1\Oc2ccc(OC)cc2N1C)=C\c1sc2ccccc2[n+]1CCCS(=O)(=O)[O-],·,–,·,–,–,·,·,·
CCOC(=O)c1cc2cc(OC)ccc2n1C1CCN(CCc2ccccc2)CC1,·,·,·,–,20,·,–,–
COc1ccccc1C(=O)NCCN1CCN(c2ccccc2)CC1,–,–,–,–,15,–,–,70
Cc1ccc(Cn2cccc2C2=NC(C)CO2)cc1 (centres undefined),–,–,–,–,14,–,–,–
CCc1ccc2c(c1)NC(=O)C2(C)Cc1ccccc1 (centres undefined),·,·,·,–,–,·,·,·
COc1cccc(-n2cc(CNCc3cn(C)nc3-c3ccccc3F)cn2)c1,–,–,–,–,30.3,–,–,97.2
O=C(NCC(=O)N1CCCCCCC1)c1cccc([N+](=O)[O-])c1,–,–,–,–,15,–,–,–
Cc1ccc(S(=O)(=O)/N=C2\C=C(Nc3cccc(C(=O)O)c3)C(=O)c3ccccc32)cc1,–,–,–,–,–,–,·,·
CCCCC(=O)N(C)c1c(CC)nc2c(OCCOc3ccccc3)cccn12,·,·,·,–,25,·,–,–
CC(=O)CSc1nc2ccc(Nc3nc(N4CCOCC4)nc(N4CCOCC4)n3)cc2s1,–,–,–,–,–,–,·,·
Cc1ccn2cc(CNS(=O)(=O)c3ccc4c(c3)OCCO4)nc2c1,–,–,–,–,25.7,–,–,–
C[C@@H]1CN([C@@H](C)CO)C(=O)CCCn2nncc2CO[C@@H]1CN(C)C(=O)Nc1ccccc1C(F)(F)F,·,·,·,–,–,·,·,·
O=C(CN1CCN(C(=O)c2ccccc2)CC1)NC(=O)NCCC1=CCCCC1,–,–,–,–,20,–,–,–
OCC1OC(Oc2c(Br)cc(Br)cc2Br)C(O)C(O)C1O (centres undefined),·,–,·,–,–,·,·,·
CC1=C(C(=O)N(C(C)C)C(C)C)CC(CC(=O)NCCN2CCOCC2)C(=O)N1CCC1=CCCCC1 (centres undefined),·,·,·,–,16,·,–,–
